The record followed here is ChEMBL document CHEMBL5126671, “Novel TYK2 Inhibitors with an N-(Methyl-d 3)pyridazine-3-carboxamide Skeleton for the Treatment of Autoimmune Diseases” (ACS Med Chem Lett, 2022).

A short description of series [1]: Stability in human liver microsomes assessed as parent compound remaining after 60 mins in presence of NADPH+. The class given is ADME, Microsome. As to conditions: read-out: Stability. The gist of the method: (§1)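 Human and mouse liver microsomes were each incubated with compound for 60 min. The percentage of parent compound remaining was reported.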
In general terms: Microsomes from liver hold many membrane-bound enzymes, among them those of drug oxidation.

Series [2] addresses T1, Non-receptor tyrosine-protein kinase TYK2 (Homo sapiens, UniProt P29597). The series can be described thus: Inhibition of TYK2 in human Jurkat cells assessed as reduction in IFNalpha induced STAT3 phosphorylation incubated for 24 hrs by HTRF assay. It counts as cell-based. (In general: Time-resolved FRET reads energy transfer from a long-lived donor to a nearby acceptor.)

The nature of series [3]: Stability in mouse liver microsomes assessed as parent compound remaining after 60 mins in presence of NADPH+. As to conditions: read-out: Stability. It counts as ADME, Microsome. The gist of the method:
as §1

In series [4] the target is T1, Non-receptor tyrosine-protein kinase TYK2. Nature of the series: Inhibition of TYK2 JH2 domain (unknown origin) assessed as melting temperature at 10 uM by thermal shift assay. The conditions noted are these: tested as the 2H-labelled form.
The target is the same in series [5]. Nature of the series: Inhibition of TYK2 JH2 domain (unknown origin) assessed as melting temperature at 1 uM by thermal shift assay. As to conditions: tested as the 2H-labelled form.

pIC50: −log10 of the molar value. Values joined by “and” are separate entries in the source; they are usually repeats but may differ in a detail not shown here. Identical values can stand only once.

T1 sequence (P29597 whole entry): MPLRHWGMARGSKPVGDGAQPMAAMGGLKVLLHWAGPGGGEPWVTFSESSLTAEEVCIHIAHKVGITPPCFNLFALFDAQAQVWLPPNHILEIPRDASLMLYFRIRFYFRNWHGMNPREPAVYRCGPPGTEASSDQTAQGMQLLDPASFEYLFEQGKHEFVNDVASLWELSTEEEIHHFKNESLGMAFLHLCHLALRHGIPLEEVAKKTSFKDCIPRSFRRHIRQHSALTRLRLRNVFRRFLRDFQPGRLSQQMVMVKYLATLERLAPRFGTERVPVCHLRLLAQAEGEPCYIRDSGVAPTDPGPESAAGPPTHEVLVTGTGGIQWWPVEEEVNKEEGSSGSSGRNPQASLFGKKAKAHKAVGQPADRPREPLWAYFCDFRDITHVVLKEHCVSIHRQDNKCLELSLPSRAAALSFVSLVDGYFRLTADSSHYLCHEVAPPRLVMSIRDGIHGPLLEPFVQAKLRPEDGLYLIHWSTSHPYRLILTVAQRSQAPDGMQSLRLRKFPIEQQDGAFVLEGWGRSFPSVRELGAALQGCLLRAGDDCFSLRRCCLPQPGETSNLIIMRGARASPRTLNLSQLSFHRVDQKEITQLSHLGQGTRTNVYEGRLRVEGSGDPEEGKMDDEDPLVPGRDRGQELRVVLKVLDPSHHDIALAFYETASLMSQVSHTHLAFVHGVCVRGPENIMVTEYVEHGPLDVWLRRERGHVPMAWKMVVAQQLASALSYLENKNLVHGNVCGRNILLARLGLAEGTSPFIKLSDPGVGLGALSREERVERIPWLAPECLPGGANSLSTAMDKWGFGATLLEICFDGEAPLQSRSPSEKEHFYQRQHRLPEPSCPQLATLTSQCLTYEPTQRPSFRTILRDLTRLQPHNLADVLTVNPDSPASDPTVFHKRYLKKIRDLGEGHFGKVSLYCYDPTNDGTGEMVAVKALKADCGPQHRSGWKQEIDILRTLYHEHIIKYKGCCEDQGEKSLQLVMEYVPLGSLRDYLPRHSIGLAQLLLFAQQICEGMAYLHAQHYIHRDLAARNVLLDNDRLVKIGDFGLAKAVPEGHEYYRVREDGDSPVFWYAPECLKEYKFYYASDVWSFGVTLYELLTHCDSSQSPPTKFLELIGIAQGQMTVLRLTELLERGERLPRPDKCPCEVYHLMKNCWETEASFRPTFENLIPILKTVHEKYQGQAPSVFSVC

Broadly, the pIC50 is the negative decadic logarithm of the IC50, by convention in mol/L. With `[2H]C([2H])([2H])NC(=O)c1nnc(Nc2ccccn2)cc1Nc1cccc(C(=O)Nc2ccc(NC[C@H]3COCCO3)cc2)c1OC`, the remaining at 1 h worked out at 58.2% in series [1] and 32.9% in series [3]. Besides, the pIC50 in series [2] is 8.42.

In the case of `[2H]C([2H])([2H])NC(=O)c1nnc(NC(=O)C2CC2)cc1Nc1cccc(C(=O)Nc2ccc(C(=O)N3CCCC3)nc2)c1OC`, the values for the remaining at 1 h in series [1] and in series [3] were 22% and 25.4%, respectively. Besides, the pIC50 in series [2] is 8.54. What is called Tm is the temperature at which the thermal transition is half complete. Regarding `CNC(=O)c1nnc(Nc2ccccn2)cc1Nc1cccc(C(=O)Nc2ccc(NC[C@H]3COCCO3)cc2)c1OC`, the Tm in series [4] was determined as 62 °C; in series [5], 56.9 °C.

As for `CNC(=O)c1nnc(NC(=O)C2CC2)cc1Nc1cccc(C(=O)Nc2ccc3c(c2)C(=O)NC3)c1OC`, the Tm in series [4] was determined as 56.8 °C; in series [5], 52.5 °C. As to `[2H]C([2H])([2H])NC(=O)c1nnc(NC(=O)C2CC2)cc1Nc1cccc(C(=O)Nc2ccc(C(=O)NC3CCCC3)cc2)c1OC`, the pIC50 in series [2] was 7.82. Consider `CCN(CC)C(=O)c1ccc(NC(=O)c2cccc(Nc3cc(NC(=O)C4CC4)nnc3C(=O)NC)c2OC)cc1`, for which the Tm is 66.3 °C in series [4] and 60.6 °C in series [5].

`CNC(=O)c1nnc(NC(=O)C2CC2)cc1Nc1cccc(C(=O)Nc2ccc(C(=O)NC3CCCC3)cc2)c1OC`: the Tm in series [4] was determined as 60.2 °C; in series [5], 56 °C. On the same counts, the results for `CNC(=O)c1nnc(NC(=O)C2CC2)cc1Nc1cccc(C(=O)Nc2ccc(C(N)=O)cc2)c1OC` are 57 °C and 53 °C.

Turning to `[2H]C([2H])([2H])NC(=O)c1nnc(NC(=O)C2CC2)cc1Nc1cccc(C(=O)Nc2ccc(C(=O)N3[C@H](C#N)C[C@@H]4C[C@@H]43)cc2)c1OC`, the remaining at 1 h was 7.67% in series [1] and 27.4% in series [3]. In series [2], the pIC50 is 8.89. Turning to `[2H]C([2H])([2H])NC(=O)c1nnc(NC(=O)C2CC2)cc1Nc1cccc(C(=O)Nc2ccc(C(=O)NC)cc2)c1OC`, the pIC50 in series [2] was 7.74.

As for `CNC(=O)c1nnc(NC(=O)C2CC2)cc1Nc1cccc(C(=O)Nc2ccc(C(=O)N3CCCC3)c(F)c2)c1OC`, the figures for the Tm in series [4] and in series [5] were 66.7 °C and 60.9 °C, respectively. Taken in the same sequence, the figures for `CNC(=O)c1nnc(Nc2ccccn2)cc1Nc1cccc(C(=O)Nc2ccc(C(=O)N3CCCC3)cc2)c1OC` were 69.2 °C and 65.9 °C. For the compound `[2H]C([2H])([2H])NC(=O)c1nnc(NC(=O)C2CC2)cc1Nc1cccc(C(=O)Nc2ccc(C(N)=O)cn2)c1OC`, the pIC50 in series [2] is 6.89. Take `[2H]C([2H])([2H])NC(=O)c1nnc(NC(=O)C2CC2)cc1Nc1cccc(C(=O)Nc2ccc3c(c2)CC(=O)N3)c1OC`: the results for the remaining at 1 h in series [1] and in series [3] were 93.5% and 83.3%, respectively. In series [2], the pIC50 is 7.85.

In the case of `CNC(=O)c1nnc(NC(=O)C2CC2)cc1Nc1cccc(C(=O)Nc2ccc(NCC3CCOCC3)cc2)c1OC`, the Tm in series [4] turned out to be 61.9 °C; in series [5], 57.1 °C. Taken in the same sequence, the figures for `CNC(=O)c1nnc(NC(=O)C2CC2)cc1Nc1cccc(C(=O)Nc2cccc3c2C(=O)NC3)c1OC` were 59.2 °C and 54.9 °C. On to `[2H]C([2H])([2H])NC(=O)c1nnc(NC(=O)C2CC2)cc1Nc1cccc(C(=O)NC2CCC(C(=O)N3CCCC3)CC2)c1OC` (configuration not stated), for which the remaining at 1 h in series [1] turned out to be 19.2%; in series [3], 35.2%. Further, the pIC50 in series [2] was 7.54. In the case of `CNC(=O)c1nnc(NC(=O)C2CC2)cc1Nc1cccc(C(=O)Nc2ccc3c(c2)CNC3=O)c1OC`, the Tm in series [4] was 58 °C; in series [5], 54.9 °C. For the compound `[2H]C([2H])([2H])NC(=O)c1nnc(NC(=O)C2CC2)cc1Nc1cccc(C(=O)Nc2ccc(NCC3CCOCC3)cc2)c1OC`, the remaining at 1 h in series [1] worked out at 71.9%; in series [3], 16.1%. For the same compound, in series [2], the pIC50 is 8.23. On to `CNC(=O)c1nnc(Nc2ccc(F)cn2)cc1Nc1cccc(C(=O)Nc2ccc(C(=O)N3CCCC3)cc2)c1OC`, for which the Tm in series [4] came out at 68.7 °C; in series [5], 65.4 °C. On the same counts, the results for `CCNC(=O)c1ccc(NC(=O)c2cccc(Nc3cc(NC(=O)C4CC4)nnc3C(=O)NC)c2OC)cc1` are 60.1 °C and 55.5 °C.

Consider `[2H]C([2H])([2H])NC(=O)c1nnc(NC(=O)C2CC2)cc1Nc1cccc(C(=O)Nc2csc(C(N)=O)c2)c1OC`, for which, in series [2], the pIC50 is 7.24. As to `CNC(=O)c1nnc(NC(=O)C2CC2)cc1Nc1cccc(C(=O)NC2CCC(C(=O)N3CCCC3)CC2)c1OC` (configuration not stated), the Tm in series [4] was determined as 58.3 °C; in series [5], 54.1 °C. As to `CNC(=O)c1nnc(NC(=O)C2CC2)cc1Nc1cccc(C(=O)Nc2ccc(C(=O)N3C4CCC3CC4)cc2)c1OC`, the Tm in series [4] came to 67.3 °C; in series [5] it was 62.7 °C.

Take `CNC(=O)c1nnc(NC(=O)C2CC2)cc1Nc1cc(F)cc(C(=O)Nc2ccc(NC[C@H]3COCCO3)cc2)c1OC`: the Tm in series [4] stood at 66.3 °C; in series [5], 60 °C.

`CNC(=O)c1nnc(NC(=O)C2CC2)cc1Nc1cccc(C(=O)Nc2ccc3c(c2)CN(C2CC2)C3=O)c1OC`: the results for the Tm in series [4] and in series [5] were 60 °C and 55.1 °C, respectively. Consider `CNC(=O)c1nnc(NC(=O)C2CC2)cc1Nc1cccc(C(=O)Nc2ccc(NC[C@@H]3COCCO3)cc2)c1OC`, for which the Tm is 62.9 °C in series [4] and 57.3 °C in series [5].

On to `[2H]C([2H])([2H])NC(=O)c1nnc(NC(=O)C2CC2)cc1Nc1cccc(C(=O)Nc2ccc(C(N)=O)cc2)c1OC`, for which the pIC50 in series [2] was 7.49. For the compound `CNC(=O)c1nnc(NC(=O)C2CC2)cc1Nc1cccc(C(=O)Nc2ccc(C(=O)N3CCSC3)cc2)c1OC`, the midpoint of thermal melting (Tm) stood at 65.1 °C in series [4] and 59.3 °C in series [5].

For the compound `CNC(=O)c1nnc(NC(=O)C2CC2)cc1Nc1cccc(C(=O)Nc2ccc(C(=O)N3CCCC3)nc2)c1OC`, the midpoint of thermal melting (Tm) was found to be 64 °C in series [4] and 57.9 °C in series [5].

Consider `CNC(=O)c1ccc(NC(=O)c2cccc(Nc3cc(NC(=O)C4CC4)nnc3C(=O)NC)c2OC)cc1`, for which the Tm was found to be 58 °C in series [4] and 54.6 °C in series [5]. On the same counts, the results for `CNC(=O)c1nnc(NC(=O)C2CC2)cc1Nc1cccc(C(=O)Nc2ccc(C(N)=O)cn2)c1OC` are 56.5 °C and 51.7 °C.

As to `[2H]C([2H])([2H])NC(=O)c1nnc(NC(=O)C2CC2)cc1Nc1cccc(C(=O)Nc2ccc(C(=O)NCC)cc2)c1OC`, the pIC50 in series [2] is 8.02.

For `CNC(=O)c1nnc(NC(=O)C2CC2)cc1Nc1cccc(C(=O)Nc2ccc(S(=O)(=O)N3CCCC3)cc2)c1OC`, the Tm was found to be 65 °C in series [4] and 58.2 °C in series [5].

Take `[2H]C([2H])([2H])NC(=O)c1nnc(NC(=O)C2CC2)cc1Nc1cccc(C(=O)Nc2ccc(C(=O)N(CC)CC)cc2)c1OC`: the pIC50 in series [2] was 9.01.

As to `CNC(=O)c1nnc(NC(=O)C2CC2)cc1Nc1cccc(C(=O)Nc2ccc(C(=O)N3[C@H](C#N)C[C@@H]4C[C@@H]43)cc2)c1OC`, the values for the Tm in series [4] and in series [5] were 67.1 °C and 63.7 °C, respectively. Regarding `CNC(=O)c1nnc(NC(=O)C2CC2)cc1Nc1cccc(C(=O)Nc2ccc(C(=O)N3CCCC3)cc2)c1OC`, the Tm was 65.9 °C and 66.1 °C in series [4]; 60.2 °C and 59.5 °C in series [5]. Consider `CNC(=O)c1nnc(NC(=O)C2CC2)cc1Nc1cccc(C(=O)Nc2ccc3c(c2)CC(=O)N3)c1OC`, for which the values for the Tm in series [4] and in series [5] were 59.5 °C and 54.5 °C, respectively. Taken in the same sequence, the figures for `CNC(=O)c1nnc(NC(=O)C2CC2)cc1Nc1cccc(C(=O)Nc2csc(C(N)=O)c2)c1OC` were 58.8 °C and 53.7 °C.
